Shown are actives, neighbours in structure and some others; about 1.9% of the full set was active somewhere.
ASAP1 inh: inhibitors of human ASAP1 ArfGAP activity, primary screen, biochemical, fluorescence polarization | Arf-GAP with SH3 domain, ANK repeat and PH domain-containing protein 1 (Homo sapiens), … | ASAP1-stimulated ARF1 GTP hydrolysis, GDP FP detection | inhibition, % at 16.5 µM | hit rate 0.19% among 360,000; in the data active = inhibition above about 25%;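 also: 0% = vehicle with enzyme and substrate and 100% = no enzyme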
Efflux pump mplx: inhibitors of Candida efflux pumps in yeast, primary screen, S. cerevisiae, Nile Red, multiplex | AID 485275, 2010 | hit rate 0.44% among 330,000 | inhibition, % at 10 µM | S. cerevisiae Candida pump triplex;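 active = plate passing quality check with inhibition over a set limit, or well fluorescence over plate mean plus 4 SD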;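 also: Nile Red retained in pooled yeast measured as flow cytometry median fluorescence; 0% = buffer negative control and 100% = Enniatin B positive control; higher means more Nile Red kept so more efflux inhibition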
Rtt109 Vps75: inhibitors of C. albicans Rtt109/Vps75 HAT, primary screen, biochemical, ThioGlo CoA-SH fluorescence, plate reader; AID 540336, 2011; purified Rtt109/Vps75, 4 h; hit rate 0.16% among 330,000; Histone acetyltransferase RTT109 (Candida albicans (strain SC5314 / ATCC MYA-2876)), …; inhibition, % at 34.9 µM;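 active = inhibition of at least 50% in every replicate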
Target sequence (Q5AAJ8 whole entry, looked up): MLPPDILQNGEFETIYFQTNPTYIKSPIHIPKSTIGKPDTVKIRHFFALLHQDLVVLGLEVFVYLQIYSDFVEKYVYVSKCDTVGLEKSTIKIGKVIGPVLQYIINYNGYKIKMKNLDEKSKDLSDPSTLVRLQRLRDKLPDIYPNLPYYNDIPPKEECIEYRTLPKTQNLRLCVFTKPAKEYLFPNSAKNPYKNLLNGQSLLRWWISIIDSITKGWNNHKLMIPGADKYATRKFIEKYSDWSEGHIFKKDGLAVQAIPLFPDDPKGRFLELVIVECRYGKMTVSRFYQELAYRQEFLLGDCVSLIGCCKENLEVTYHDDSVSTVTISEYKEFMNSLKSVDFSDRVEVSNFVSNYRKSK
FGF22 binding: binders of human FGF22 protein, primary screen, FGF22 synaptogenesis inhibitor project, biophysical, thermal shift, single point | Fibroblast growth factor 22 (Homo sapiens), Q9HCT0 | recombinant FGF22 thermal shift, SYPRO orange fluorescence; percent of sucrose octasulfate shift, DMSO zero | activity (Tm shift, normalised), % at 9.99 µM | hit rate 1.5% among 340,000;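 active = mean Tm shift, scaled 0 neutral to 100 positive control, at about 1.3% or above, every replicate too, limit read from the data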
ARFGAP1 inhibitor: inhibitors of rat ARFGAP1 GAP activity, primary screen, biochemical, fluorescence polarization, GDP tracer; Arfgap1-stimulated ARF1 GTP hydrolysis, GDP FP detection; inhibition, % at 16.5 µM; hit rate 0.26% among 360,000; ADP-ribosylation factor GTPase-activating protein 1 (Rattus norvegicus), Q62848; AID 651572, 2012;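 active = inhibition above a per-plate limit, mean inhibition of low control wells plus 3 SD, cut at about 25% in these data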;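 also: 0% = DMSO wells with enzyme and 100% = wells lacking Arfgap1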
Target sequence (Q62848 1-136 limits assumed): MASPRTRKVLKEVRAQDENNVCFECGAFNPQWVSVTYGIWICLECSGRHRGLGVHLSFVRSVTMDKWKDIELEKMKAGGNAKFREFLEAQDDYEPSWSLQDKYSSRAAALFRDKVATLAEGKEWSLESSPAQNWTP
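Material – truncated rat Arfgap1 GAP domain · Buffer or medium – HEPES-based buffer, pH 7.5 · Reagent – human ARF1(Δ1-17)-GTP substrate · Dosing – 16.5 µM single point, 1.26% DMSO · Schedule – GTP hydrolysis reaction 2 h at 25 °C · Technique – GDP detection by fluorescence polarization · Benchmarks – No-Arfgap1 wells (100%) versus DMSO full-reaction wells (0%) · Repeats – single replicate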
* marks the source's active call; other numbers are inactive results; . = no result shown.

SMILES	ASAP1 inh	Efflux pump mplx	Rtt109 Vps75	FGF22 binding	ARFGAP1 inhibitor
Cc1ccc(NC(=O)C2CCCN2C(=O)NC2CCCCC2)cc1F (configuration not stated)	11.4	0.0	-1.9	43.0*	-4.0
Cc1ccc2sc(NC(=O)CN3C(=O)CCC3=O)nc2c1C	-7.7	0.0	3.0	-0.2	4.5
Cc1ccccc1S(=O)(=O)NC1OC(=O)C(Cl)=C1Cl (configuration not stated)	1.7	-0.1	-0.1	.	-3.8
CC(C)CCNC(=O)NC(=O)COC(=O)CCN=C1NS(=O)(=O)c2ccccc21	-15.5	-0.3	-0.4	44.4*	-3.2
O=C(CCN1C(=O)c2cccc3cccc(c23)C1=O)Nc1ccccc1	-3.6	0.4	-7.1	43.2*	5.1
CN1CCC(=NNC(=O)C(=O)Nc2cccc(Br)c2)CC1	-15.3	-0.2	-0.4	42.9*	-5.3
CC(=O)Nc1cccc(-c2ccnc3c2CC(C(=O)NCC2CCOCC2)O3)c1 (configuration not stated)	-2.9	.	.	-0.3	-0.5
O=C1N(CN2CCC3(CC2)OCCO3)c2ccccc2C12OCCCO2	10.9	0.0	3.3	.	-1.6
Cc1c(NC(=O)c2cc(-c3ccccc3)nc3ccccc23)c(=O)n(-c2ccccc2)n1C	-16.8	0.3	1.9	0.1	0.1
O=C(Nc1cc2c3c(c1)CC(=O)N3CCC2)c1ccc(Br)o1	3.2	-0.2	2.4	0.0	7.4
CCOCCOC(=O)C(C)Oc1ccc(Oc2nc(Cl)ccc2Cl)cc1 (configuration not stated)	2.4	0.1	-6.9	43.3*	-2.3
C/C(=N\NC(=O)c1cccnc1)c1cccc([N+](=O)[O-])c1	2.9	-0.3	-4.4	43.3*	4.8
Cc1ccc(-c2ccc3c(c2)O[C@@H](CN(C)C(=O)Nc2ccccc2)[C@@H](C)CN([C@@H](C)CO)S3(=O)=O)cc1	.	.	.	1.5*	.
CN1CCN(C2CCN(Cc3ccc(O)c4ncccc34)CC2)CC1	-9.6	-0.3	4.2	43.7*	7.5
CN1C(=O)c2cc(NC(=O)c3cccc(F)c3)ccc2OC[C@H]2O[C@H](CC(=O)NCC3CC3)CC[C@@H]21	.	.	.	0.0	.
Oc1ccc(N=Cc2ccc(O)c(O)c2)cc1	.	-0.1	2.0	.	.
CCOC(=O)N1CCN(C(=O)COC(=O)CNC(=O)c2ccc(Cl)cc2Cl)CC1	-9.2	0.1	-2.4	-0.2	10.1
Cn1nnnc1SCC(=O)NNC(=O)c1ccc(F)cc1	-7.5	-0.2	-4.5	41.9	-6.7
CCCn1c(SCC(=O)NC(=O)NC(C)(C)C)n[nH]c1=O	13.4	0.0	2.0	43.2*	8.8
O=C(CCc1ccccc1)NNC(=O)c1ccco1	-13.1	-0.2	1.9	.	-1.7
COC(=O)c1sccc1NC(=S)Nc1cc(OC)ccc1OC	-5.5	0.2	-4.4	-0.3	5.1
CCOc1cc(NC(=S)NCC2CCCO2)c(OCC)cc1NC(=O)C1CC1 (configuration not stated)	3.1	0.0	.	42.9*	6.0
CC1CCCCC12NC(=O)N(CC(=O)Nc1ccccc1N1CCOCC1)C2=O (configuration not stated)	-0.2	0.0	8.9	43.5*	2.8
O=[N+]([O-])c1c(Nc2ccc(O)cc2)cc(N2CCOCC2)c2nonc12	-9.2	0.0	-8.1	44.0*	-7.0
Cc1cccc(N2CCN(C(=O)c3ccccn3)CC2C)c1 (configuration not stated)	-7.3	0.0	5.8	43.1*	4.2
O=C(Nc1ccc(F)cc1)c1nc[nH]c1C(=O)Nc1ccc([N+](=O)[O-])cc1	0.2	0.0	-2.5	42.8	0.9
CCOC(=O)c1cnc2ccccc2c1Nc1ccc(C(=O)O)cc1	-7.4	-0.2	1.9	43.8*	-12.5
CC1=CC(=O)c2c(O)ccc(O)c2C1=O	.	1.0*	.	.	.
O=C(Nc1c2c(nc3ccccc13)CCCC2)c1ccccc1F	-2.0	-0.4	-2.2	0.2	2.4
